Assay outcomes (PubChem)
The entries come from a sample that favours hits as a whole.
Glyco luc inh: blocks N-linked glycosylation in D54 reporter cells; D54 ERlucT glycosylation luciferase reporter, 24 h; percent of 100 nM tunicamycin response; reporter increase, % at 12.5 µM; hit rate 0.23% among 360,000;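 active means mean luciferase reporter signal, scaled so untreated is 0 and the glycosylation-blocking control 100, at or above a set limit in every replicate; inconclusive means mean reaches the limit but not every replicate does; inactive means mean below the limit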;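 further: luciferase carries N-glycosylation sites so blocking glycosylation raises the light; 0% = median of neutral control wells and 100% = median of 100 nM tunicamycin wells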
ALR inh: inhibitors of human sulfhydryl oxidase ALR. inhibition, % (no concentration beside the values). P55789. AID 485317. hit rate 3.8% among 290,000. purified ALR, DTT oxidation, H2O2 HRP-luminol luminescence;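 active means mean replicate inhibition above about 79%, with every replicate also reaching it, limit read from the data; inconclusive means only one of the two criteria met; inactive means mean below limit and not every replicate reaching it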
Target sequence (P55789 whole entry, looked up): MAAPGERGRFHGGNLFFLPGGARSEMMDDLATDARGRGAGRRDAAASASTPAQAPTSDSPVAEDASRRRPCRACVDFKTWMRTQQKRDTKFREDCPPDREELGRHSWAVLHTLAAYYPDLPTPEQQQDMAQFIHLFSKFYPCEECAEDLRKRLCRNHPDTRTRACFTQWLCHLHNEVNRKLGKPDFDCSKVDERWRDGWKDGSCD
T cell HTS: modulates CD8 T cell binding to vesicles | hit rate 0.068% among 330,000 | response (vesicle binding), % at 7 µM | AID 2052 | 2C CD8+ T cell-vesicle binding, flow cytometry; stronger effect = lower value;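 active means response, share of CD8 T cells binding vesicles, and their 90th percentile fluorescence all below set limits, cut at about 80% in these data, passing the limit was not always enough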;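 further: values below 100% mean blocked vesicle binding to the CD8+ T cells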
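Read-out – percent CD8+ FL2 mean versus row control · System – murine 2C transgenic CD8+ T lymphocytes · Times – 1.5 h cell–vesicle binding at 37 °C, then 20 min icy labelling · Control set – naked vesicles low, QL9 vesicles with vehicle high · Detection – cytometric PE anti-B7-1 and Alexa647 anti-CD8 signals after 1% paraformaldehyde fixation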
The depositor's hits bear a star; i = inactive; ? = inconclusive; · = no result shown.

SMILES	Glyco luc inh	ALR inh	T cell HTS
C=CCNC(=O)N1CCC(c2nc3ccccc3s2)CC1	1	-6	399
CCN(CC)CCNc1ncnc2c1[nH]c1ccc(OC)cc12	·	-3	164
O=C(OCc1cn([C@@H]2CN(Cc3cccs3)[C@@H](c3ccc(Cl)cc3)C[C@H]2O)nn1)c1ccccc1	1	·	·
COc1cc(O)sc1C=Nc1ccc(Cl)cc1	0	95*	171
Cc1cccc(C(C(=O)NC2CCCC2)N(C(=O)c2csnn2)C2CCCC2)c1 (stereo not given)	-2	0	226
COc1ccc(CNC(=O)CS(=O)Cc2nc(-c3ccc(OC)c(OC)c3)oc2C)cc1 (stereo not given)	6	99*	633
O=C(NC1CC1)C1Nc2ccc(OC(F)(F)F)cc2C2C=CCC12 (stereo not given)	3	8	536
CC(C)Cc1nnc(NC(=O)CCC(=O)N2CCN(c3ccccc3F)CC2)s1	0	-1	139
COc1ccccc1-n1cc(-c2ccccc2)[nH]c1=S	3	50	15
CCN(CC)C(=O)CSc1nc(O)cc(=O)n1-c1ccccc1OC	2	99*	482
CCn1c(O)c(/C=N/n2cnnc2)sc1=S	3	98*	452
NS(=O)(=O)c1ccc(N/N=C/C=C/c2ccccc2[N+](=O)[O-])cc1	-1	30	472
CN1CCN(CCCNC(=O)c2ccc(CSCc3cccc(Cl)c3)o2)CC1	·	43	325
Cc1ccccc1CNC(=O)CCC(=O)N1CCOc2ccc(Cl)cc21	0	-25	256
CCOc1ccc(S(=O)(=O)NCCC(=O)NCc2ccccn2)cc1	0	-7	323
Cc1cccn2c(=O)c(C=O)c(N3CCCCC3)nc12	3	-2	150
c1ccc(-c2csc(Nc3ncccn3)n2)cc1	-11	-7	300
CCn1c(C)c(CS(=O)(=O)c2ccccc2)[nH]c1=O	1	33	280
Cc1cccc(NC(=O)CNC(=O)CN2C(=O)NC3(CCc4ccccc43)C2=O)c1C (stereo not given)	-1	·	·
Cc1nc2sccn2c(=O)c1S(=O)(=O)Nc1ccc(N2CCN(C)CC2)cc1	1	97*	221
COc1ccc(-c2nc(CS(=O)(=O)CC(=O)NCc3ccc(F)cc3)c(C)o2)cc1	-1	-1	588
CCN1CCN(C(=O)CS(=O)Cc2nc(-c3ccc(OC)cc3)oc2C)CC1 (stereo not given)	0	99*	638
CCOc1ccc(CCNC(=O)COC(=O)c2c(C)nn(-c3ccccc3)c2C)cc1OCC	-4	0	316
CCc1nnc(NC(=O)C2(C)COC(c3ccccc3)OC2)s1 (stereo not given)	3	1	954
CCn1c(N)c(C(=O)NC2CCCCC2)sc1=S	-1	98*	389
SMILES	Glyco luc inh	ALR inh	T cell HTS
Cc1nc(-c2cccc(S(=O)(=O)N3CCOCC3)c2)cs1	1	99*	·
CCOC(=O)CN1C(=O)S/C(=C/C=C/c2ccc(N(C)C)cc2)C1=O	-2	55	392
O=C(NCC1CCCO1)C(=O)NCC(c1ccco1)N1CCN(c2ccccc2)CC1 (stereo not given)	-1	98*	163
COc1ccc(S(=O)(=O)N(C)C)cc1NCC(=O)Nc1ccc(Br)cc1F	-1	-2	417
COc1ccc(NC2CCCN(C(=O)c3cccc(C(F)(F)F)c3)C2)cc1OC (stereo not given)	3	?	139
O=C(COC(=O)c1ccc[n+]([O-])c1)Nc1c(Br)cc([N+](=O)[O-])cc1Br	·	-10	520
COCC1CCN(C(=O)CCc2nnc(CCCCc3ccccc3)o2)CC1	-1	-15	235
Cn1c(CNC(=O)c2ccco2)nnc1SCC(=O)Nc1ccccc1Cl	0	·	199
O=C(c1ccccn1)N1N=C2/C(=C/c3ccc(F)cc3)CCCC2C1c1ccc(F)cc1 (stereo not given)	-5	·	192
CCC(C)NC(=O)CN(c1ccc(Cl)c(Cl)c1)S(C)(=O)=O (stereo not given)	3	-4	420
CCC(C(=O)N1CCOCC1)n1nc(C)n2c(cc3cc(C)ccc32)c1=O (stereo not given)	2	0	138
CC(=O)c1ccc(NC(=O)C(Cc2ccccc2)n2cccc2)cc1 (stereo not given)	2	3	80
COc1cc2c(cc1OC)C(c1ccccc1)N(C(=O)c1ccco1)CC2 (stereo not given)	34*	-8	522
O=C(NNS(=O)(=O)c1ccccc1)C1CC(c2cccnc2)=NO1 (stereo not given)	-1	10	178
Cn1c(=O)[nH]c(=O)c2c1nc(NCCO)n2CCOc1ccccc1	2	13	181
COc1ccc2sc3cccc(NCCN(C)C)c3c(=O)c2c1	140*	·	·
CC1Cc2nc(SCC(=O)Nc3ccc4c(c3)OCCO4)n(C)c(=O)c2S1 (stereo not given)	3	94*	258
COc1ccc(CN2CC[C@H]3C=CC[C@@H](C(=O)Nc4ccc(Cl)c(C(F)(F)F)c4)[C@H]3C2=O)cc1OC	1	-2	·
N=C1/C(=C\c2ccc(SCc3ccccc3)o2)C(=O)N=C2SC(CC(=O)N3CCOCC3)=NN12	1	98*	173
Cc1cc(NC(=O)COC(=O)Cn2c(C)csc2=O)ccc1Br	1	-1	204
COc1ccc(S(=O)(=O)NC(C)C(=O)NCC2CCCO2)cc1OC (stereo not given)	-1	-6	298
CC(C)CN1C(=O)/C(=C/c2ccco2)NC1=S	-1	9	162
COC(=O)CSc1ncnc2c(C)csc12	1	0	76
CCOC(=O)C1CCN(C(=O)c2cc3cc(C)ccc3[nH]2)CC1	0	-5	314
COc1ccc(N2CCC(CNC(=O)Nc3ccc(OC)cc3OC)C2)cc1 (stereo not given)	0	85*	168
SMILES	Glyco luc inh	ALR inh	T cell HTS
Cc1oc2cc3oc(=O)c(CC(=O)N[C@@H](C)C(=O)NC(Cc4ccc(Cl)cc4)C(=O)O)c(C)c3cc2c1C (stereo not given in full)	0	98*	244
O=C(c1cccc(N2CCNC2=O)c1)N1CCCC(Nc2cccc(F)c2)C1 (stereo not given)	2	74	243
Cc1cc(Br)cn2c(Cc3cccc(F)c3)c(C3CCCCC3)nc12	-3	·	·
Cc1ccc(N=Cc2nc(-c3ccc(C)cc3)oc2O)cc1	1	·	·
N#Cc1ccsc1NC(=O)CN1CCN(c2ccccc2)CC1	0	33	257
OCC1CCCN(Cc2ccc(-c3ccccc3)cc2)C1 (stereo not given)	0	99*	308
COc1cccc(C2C([N+](=O)[O-])=C(N)Oc3cc(C)oc(=O)c32)c1 (stereo not given)	-2	-3	229
CCOc1ccc(CCNC(=O)CS(=O)Cc2nc(-c3ccc(OC)c(OC)c3)oc2C)cc1OCC (stereo not given)	4	99*	627
Cc1cc(C)c(S(=O)(=O)Nc2ccc(O)cc2)c(C)c1	-3	99*	218
CN(C)c1ccc(/C=N/NC(=O)COc2ccccc2)cc1	1	·	242
CCOC(=O)N1CCC(NC(=O)CS(=O)(=O)Cc2nc(-c3cccc(Cl)c3)oc2C)CC1	0	52	189
